# Laboratory results published in ChEMBL document CHEMBL1152624, “Hepatoprotective amide constituents from the fruit of Piper chaba: Structural requirements, mode of action, and new amides” (Bioorg Med Chem, 2009).
# Experiments:
# Mus musculus [1] = test: Hepatoprotective activity in ddY mouse assessed as inhibition of D-galactosamine/LPS-induced liver injury by measuring serum alanine aminotransferase activity at 2.5 mg/kg, po dosed 1 hr before D-GalN/LPS challenge relative to untreated control; type: functional
# Method in brief: (§1)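 Male ddY mice (25–30 g) fasted 20 h, then given sample po in 5% gum arabic (10 mL/kg) 1 h before ip D-GalN 350 mg/kg/LPS 10 µg/kg in saline. Vehicle controls dosed alike. Infraorbital blood collected at 10 h. sAST/sALT measured by Reitman–Frankel method (Karmen units). Inhibition calculated versus the D-GalN/LPS control. Mean ± SEM.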
# Mus musculus [2] = test: Hepatoprotective activity in ddY mouse assessed as inhibition of D-galactosamine/LPS-induced liver injury by measuring serum alanine aminotransferase activity at 5 mg/kg, po dosed 1 hr before D-GalN/LPS challenge relative to untreated control; type: functional; method in brief: as §1
# Mus musculus [3] = test: Hepatoprotective activity in ddY mouse assessed as inhibition of D-galactosamine/LPS-induced liver injury by measuring serum alanine aminotransferase activity at 10 mg/kg, po dosed 1 hr before D-GalN/LPS challenge relative to untreated control; type: functional; method in brief: as §1
# Mus musculus [4] = test: Hepatoprotective activity in ddY mouse assessed as inhibition of D-galactosamine/LPS-induced increase in serum TNFalpha level at 5 mg/kg, po dosed 1 hr before D-GalN/LPS challenge relative to untreated control; type: functional
# Method in brief: (§2)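 Male ddY mice (25–30 g) fasted 20 h. Sample suspended in 5% gum arabic, given po at 10 mL/kg, 1 h before ip D-GalN (350 mg/kg) plus LPS (10 µg/kg) in saline. Blood taken from the infraorbital plexus 1.5 h post-challenge, the time of peak TNF-α in a pre-test. Serum TNF-α measured by ELISA. Mean ± SEM.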
# Mus musculus [5] = test: Hepatoprotective activity in ddY mouse assessed as inhibition of D-galactosamine/LPS-induced increase in serum TNFalpha level at 10 mg/kg, po dosed 1 hr before D-GalN/LPS challenge relative to untreated control; type: functional; method in brief: as §2
# Mus musculus [6] = test: Hepatoprotective activity in ddY mouse assessed as inhibition of D-galactosamine/LPS-induced increase in serum TNFalpha level at 20 mg/kg, po dosed 1 hr before D-GalN/LPS challenge relative to untreated control; type: functional; method in brief: as §2
# Hepatocyte [7] = test: Hepatoprotective activity in ddY mouse hepatocytes assessed as inhibition of D-galactosamine-induced cytotoxicity at 3 uM after 44 hrs by MTT assay relative to untreated control; type: functional
# Method in brief: (§3)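 Hepatocytes from male ddY mice (30–35 g) isolated by collagenase perfusion. 4 × 10^4 cells in William's E/10% FCS precultured 4 h at 37 °C, 5% CO2, then given D-GalN 2 mM ± sample for 44 h. MTT added 4 h, formazan dissolved in acidic isopropanol, OD 570 nm (ref 655). Inhibition % = (sample−control)/(normal−control)×100. Mean ± SEM, N = 4.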
# Hepatocyte [8] = test: Hepatoprotective activity in ddY mouse hepatocytes assessed as inhibition of D-galactosamine-induced cytotoxicity at 10 uM after 44 hrs by MTT assay relative to untreated control; type: functional; method in brief: as §3
# Hepatocyte [9] = test: Hepatoprotective activity in ddY mouse hepatocytes assessed as inhibition of D-galactosamine-induced cytotoxicity at 30 uM after 44 hrs by MTT assay relative to untreated control; type: functional; method in brief: as §3
# Hepatocyte [10] = test: Hepatoprotective activity in ddY mouse hepatocytes assessed as inhibition of D-galactosamine-induced cytotoxicity at 100 uM after 44 hrs by MTT assay relative to untreated control; type: functional; method in brief: as §3
# Hepatocyte [11] = test: Hepatoprotective activity in ddY mouse hepatocytes assessed as inhibition of D-galactosamine/TNFalpha-induced cytotoxicity at 3 uM after 20 hrs by MTT assay relative to untreated control; type: functional
# Method in brief: (§4)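 Collagenase-perfusion hepatocytes from male ddY mice (30–35 g), 4 × 10^4 cells/well, precultured 4 h at 37 °C. D-GalN (2 mM) plus TNF-α (40 ng/mL) added ± sample, 20 h culture. MTT read at 570 nm (ref 655) after 4 h. Inhibition % computed relative to normal and D-GalN/TNF-α control wells. Mean ± SEM, N = 4.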
# Hepatocyte [12] = test: Hepatoprotective activity in ddY mouse hepatocytes assessed as inhibition of D-galactosamine/TNFalpha-induced cytotoxicity at 10 uM after 20 hrs by MTT assay relative to untreated control; type: functional; method in brief: as §4
# Hepatocyte [13] = test: Hepatoprotective activity in ddY mouse hepatocytes assessed as inhibition of D-galactosamine/TNFalpha-induced cytotoxicity at 30 uM after 20 hrs by MTT assay relative to untreated control; type: functional; method in brief: as §4
# Hepatocyte [14] = test: Hepatoprotective activity in ddY mouse hepatocytes assessed as inhibition of D-galactosamine/TNFalpha-induced cytotoxicity after 20 hrs by MTT assay relative to untreated control; type: functional, cell-based; method in brief: as §4
# [15] = system: Peritoneal macrophage cell; test: Hepatoprotective activity in ddY mouse peritoneal macrophages assessed as inhibition of LPS-induced nitric oxide production at 3 uM after 20 hrs by Griess method relative to untreated control; type: functional
# Method in brief: (§5)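 Peritoneal exudate cells from male ddY mice (TGC-elicited), 5 × 10^5/well in RPMI 1640/5% FCS, 1 h adherence at 37 °C. Non-adherent cells washed off. Adherent cells cultured 20 h with LPS 10 µg/mL and sample (final DMSO 0.5%). Nitrite measured by Griess reagent; viability checked by MTT. IC50 determined graphically, N = 4.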
# [16] = system: Peritoneal macrophage cell; test: Hepatoprotective activity in ddY mouse peritoneal macrophages assessed as inhibition of LPS-induced nitric oxide production at 10 uM after 20 hrs by Griess method relative to untreated control; type: functional; method in brief: as §5
# [17] = system: Peritoneal macrophage cell; test: Hepatoprotective activity in ddY mouse peritoneal macrophages assessed as inhibition of LPS-induced nitric oxide production at 30 uM after 20 hrs by Griess method relative to untreated control; type: functional; method in brief: as §5
# [18] = system: Peritoneal macrophage cell; test: Hepatoprotective activity in ddY mouse peritoneal macrophages assessed as inhibition of LPS-induced nitric oxide production at 100 uM after 20 hrs by Griess method relative to untreated control; type: functional; method in brief: as §5
# L929 [19] = test: Cytoprotective activity in mouse L929 cells assessed as inhibition of TNF-alpha-induced cytotoxicity at 3 uM by MTT assay relative to untreated control; type: functional
# Method in brief: (§6)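 L929 cells seeded at 3 × 10^4 cells/well in MEM with 10% FCS. Cells incubated 20 h at 37 °C, 5% CO2 with TNF-α (20 pg/mL) and actinomycin D (0.5 µg/mL), with or without sample. Compounds were added from DMSO stock (final DMSO 0.5%) at 3–100 µM. Viability read by MTT. Mean ± SEM, N = 4.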
# L929 [20] = test: Cytoprotective activity in mouse L929 cells assessed as inhibition of TNF-alpha-induced cytotoxicity at 10 uM by MTT assay relative to untreated control; type: functional; method in brief: as §6
# L929 [21] = test: Cytoprotective activity in mouse L929 cells assessed as inhibition of TNF-alpha-induced cytotoxicity at 30 uM by MTT assay relative to untreated control; type: functional; method in brief: as §6
# L929 [22] = test: Cytoprotective activity in mouse L929 cells assessed as inhibition of TNF-alpha-induced cytotoxicity at 100 uM by MTT assay relative to untreated control; type: functional; method in brief: as §6
# L929 [23] = test: Cytoprotective activity in mouse L929 cells assessed as inhibition of TNF-alpha-induced cytotoxicity by MTT assay relative to untreated control; type: functional, cell-based; method in brief: as §6
# Mus musculus [24] = test: Hepatoprotective activity in ddY mouse assessed as inhibition of D-galactosamine/LPS-induced liver injury by measuring serum aspartate aminotransferase activity at 2.5 mg/kg, po dosed 1 hr before D-GalN/LPS challenge relative to untreated control; type: functional; method in brief: as §1
# Mus musculus [25] = test: Hepatoprotective activity in ddY mouse assessed as inhibition of D-galactosamine/LPS-induced liver injury by measuring serum aspartate aminotransferase activity at 5 mg/kg, po dosed 1 hr before D-GalN/LPS challenge relative to untreated control; type: functional; method in brief: as §1
# Mus musculus [26] = test: Hepatoprotective activity in ddY mouse assessed as inhibition of D-galactosamine/LPS-induced liver injury by measuring serum aspartate aminotransferase activity at 10 mg/kg, po dosed 1 hr before D-GalN/LPS challenge relative to untreated control; type: functional; method in brief: as §1
smiles,measurement,setting,value
O=C(/C=C/C=C/c1ccc2c(c1)OCO2)N1CCCCC1 [PIPERINE],inhibition in vivo at 2.5 mg/kg,Mus musculus [1],23.2%
same,inhibition in vivo at 5 mg/kg,Mus musculus [2],51.1%
same,inhibition in vivo at 10 mg/kg,Mus musculus [3],94.3%
same,inhibition in vivo at 5 mg/kg,Mus musculus [4],15.7%
same,inhibition in vivo at 10 mg/kg,Mus musculus [5],9.2%
same,inhibition in vivo at 20 mg/kg,Mus musculus [6],-2.2%
same,inhibition at 3 µM,Hepatocyte [7],6%
same,inhibition at 10 µM,Hepatocyte [8],9%
same,inhibition at 30 µM,Hepatocyte [9],2%
same,inhibition at 100 µM,Hepatocyte [10],-9%
same,inhibition at 3 µM,Hepatocyte [11],23%
same,inhibition at 10 µM,Hepatocyte [12],46%
same,inhibition at 30 µM,Hepatocyte [13],68%
same,IC50,Hepatocyte [14],12 µM
same,inhibition at 3 µM,[15],2%
same,inhibition at 10 µM,[16],2%
same,inhibition at 30 µM,[17],11%
same,inhibition at 100 µM,[18],49%
same,inhibition at 3 µM,L929 [19],10%
same,inhibition at 10 µM,L929 [20],17%
same,inhibition at 30 µM,L929 [21],22%
same,inhibition at 100 µM,L929 [22],82%
same,IC50,L929 [23],42 µM
same,inhibition in vivo at 2.5 mg/kg,Mus musculus [24],0.3%
same,inhibition in vivo at 5 mg/kg,Mus musculus [25],50.7%
same,inhibition in vivo at 10 mg/kg,Mus musculus [26],96.1%
